Source: ChEMBL document CHEMBL4673191, “A scaffold hopping strategy to generate new aryl-2-amino pyrimidine MRSA biofilm inhibitors” (RSC Med Chem, 2021)
The source made the active and inactive calls. The calls are words filed in the database; no cut-off is given here.

What was measured:
Staphylococcus aureus [1] = test: Inhibition of biofilm formation in methicillin-resistant Staphylococcus aureus ATCC 43300 incubated for 24 hrs by crystal violet staining based assay; type: functional, organism-based; details: ATCC 43300, 24 h
Method in brief: (§1)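 Overnight culture subcultured to OD600 0.01 in TSB with 2.0% (w/v) glucose; compound diluted in this medium, 100 µL per well of PVC plates, static incubation 24 h at 37 °C. Wells washed with water, stained with 0.1% crystal violet 30 min at ambient temperature, stain solubilized in ethanol, OD540 read minus no-biofilm background. Duplicates, at least two separate repeats.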

Staphylococcus aureus [2] = test: Inhibition of biofilm formation in methicillin-resistant Staphylococcus aureus ATCC 43300 at 200 uM incubated for 24 hrs by crystal violet staining based assay relative to control; type: functional; method in brief: as §1
Klebsiella pneumoniae [3] = test: Antibacterial activity against Klebsiella pneumoniae B9 assessed as reduction in bacterial growth incubated for 16 hrs by broth microdilution assay; type: functional
Method in brief: (§2)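 Bacteria grown 4–6 h in CAMHB, subcultured to 5 x 10⁵ CFU/mL in fresh CAMHB. Compound added from 100 mM DMSO stock, then 2-fold serial dilution in microtiter plate; untreated and media-only wells as controls. Stationary incubation at 37 °C for 16 h, then OD₆₀₀ read. MIC taken as lowest concentration giving 90% growth inhibition vs untreated. Duplicate, repeated at least twice.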

Acinetobacter baumannii [4] = test: Antibacterial activity against Acinetobacter baumannii ATCC 4106 assessed as reduction in bacterial growth incubated for 16 hrs by broth microdilution assay; type: functional; method in brief: as §2
Acinetobacter baumannii [5] = test: Potentiation of colistin-induced antibacterial activty against Acinetobacter baumannii ATCC 4106 assessed as colistin MIC at 60 uM incubated for 16 hrs by broth microdilution assay (reference value: 1024 microg/ml); type: functional
Method in brief: (§3)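 Cultures grown 4–6 h in CAMHB, diluted to 5 x 10⁵ CFU/mL. Compound added to aliquots from 100 mM DMSO stock; one aliquot left undosed for colistin MIC alone. Colistin serially diluted 2-fold in the compound-dosed suspension; compound-alone wells kept. Stationary, 37 °C, 16 h, then OD₆₀₀. Colistin MIC = lowest concentration giving 90% growth inhibition vs untreated. Duplicate, at least twice.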

Staphylococcus aureus [6] = test: Antibiofilm activity against preformed methicillin-resistant Staphylococcus aureus ATCC 43300 assessed as dispersion of biofilm at 100 uM incubated for 24 hrs by crystal violet staining based assay; type: functional, organism-based
Method in brief: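 Overnight culture in TSB + 2.0% glucose subcultured to OD600 0.01 in TSBG; 100 µL per well of PVC plates, static 37 °C for 24 h to form biofilm. After washing, compound in medium added for a further 24 h at 37 °C; medium-only control. Washed, 0.1% crystal violet 30 min, ethanol-solubilized, OD540 with no-biofilm background subtracted. Duplicates, ≥2 repeats.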

Staphylococcus aureus [7] = test: Antibacterial activity against methicillin-resistant Staphylococcus aureus ATCC 43300 assessed as inhibition of planktonic bacterial growth at IC50 incubated for 24 hrs by colony counter analysis; type: functional
Method in brief: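 MRSA 43300 grown overnight in TSB with 2.0% glucose (TSBG), inoculated into fresh TSBG at OD600 0.01, compound added to 3 mL tube cultures; untreated control. Shaken at 37 °C; samples at 2, 4, 6, 8, 24 h serially diluted in TSBG, plated on nutrient agar, incubated overnight at 37 °C, colonies counted. Duplicates, at least two separate repeats.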

Klebsiella pneumoniae [8] = test: Potentiation of colistin-induced antibacterial activty against Klebsiella pneumoniae F2210219mcr-1 assessed as fractional inhibitory concentration index incubated for 16 hrs in presence of colistin by checkerboard assay; type: functional
Method in brief: (§4)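 Checkerboard in CAMHB inoculated with K. pneumoniae at 5 x 10⁵ CFU/mL. Compound serially diluted 2-fold down rows and colistin across columns, starting each at 2x top concentration; one row and one column give single-agent MICs.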

Staphylococcus aureus [9] = test: Inhibition of biofilm formation in methicillin-resistant Staphylococcus aureus ATCC 6538 incubated for 24 hrs by crystal violet staining based assay; type: functional, organism-based; details: ATCC 6538, 24 h; method in brief: as §1
Klebsiella pneumoniae [10] = test: Effect on lipid A substitution pattern of lipopolysaccharide in Klebsiella pneumoniae B9 by mass spectrometry; type: functional
Staphylococcus aureus [11] = test: Inhibition of biofilm formation in methicillin-resistant Staphylococcus aureus ATCC 33591 incubated for 24 hrs by crystal violet staining based assay; type: functional, organism-based; details: ATCC 33591, 24 h; method in brief: as §1
Klebsiella pneumoniae [12] = test: Potentiation of colistin-induced antibacterial activty against Klebsiella pneumoniae B9 assessed as fractional inhibitory concentration index incubated for 16 hrs in presence of colistin by checkerboard assay; type: functional; method in brief: as §4
[13] = Hemolytic activity against sheep blood assessed as blood cell lysis at 200 uM incubated for 1 hr by UV-visible spectrophotometry; type: ADME, tissue-based, Ovis aries; details: sheep blood cells, read-out: Activity
Method in brief: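 Defibrinated sheep blood centrifuged, washed and resuspended in PBS three times, then diluted 10-fold. Compound added from DMSO stock; 1% Triton X as 100% lysis and PBS as zero lysis. Shaken at 200 rpm, 37 °C, 1 h, then centrifuged. Supernatant diluted 40-fold in water and absorbance read at 540 nm.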

Klebsiella pneumoniae [14] = test: Potentiation of colistin-induced antibacterial activty against Klebsiella pneumoniae B9 assessed as fold reduction in colistin MIC at 60 uM incubated for 16 hrs by broth microdilution assay; type: functional; method in brief: as §3
Klebsiella pneumoniae [15] = test: Potentiation of colistin-induced antibacterial activity against Klebsiella pneumoniae B9 assessed as colistin MIC at 60 uM incubated for 16 hrs by broth microdilution assay (reference value: 512 ug/ml); type: functional; method in brief: as §3
Staphylococcus aureus [16] = test: Inhibition of biofilm formation in methicillin-resistant Staphylococcus aureus BAA-44 incubated for 24 hrs by crystal violet staining based assay; type: functional, organism-based; details: BAA-44, 24 h; method in brief: as §1
Klebsiella pneumoniae [17] = test: Potentiation of colistin-induced antibacterial activty against Klebsiella pneumoniae A5 assessed as fractional inhibitory concentration index incubated for 16 hrs in presence of colistin by checkerboard assay; type: functional; method in brief: as §4

| Structure (SMILES) | IC50 (Staphylococcus aureus [1]) [µM] | inhibition at 200 µM (Staphylococcus aureus [2]) [%] | MIC (Klebsiella pneumoniae [3]) [µM] | MIC (Acinetobacter baumannii [4]) [µM] | MIC (Acinetobacter baumannii [5]) [µg/mL] | Activity (Staphylococcus aureus [6]) | MIC (Staphylococcus aureus [7]) [µM] | fractional inhibitory concentration index (FICI) (Klebsiella pneumoniae [8]) | IC50 (Staphylococcus aureus [9]) [µM] | Activity (Klebsiella pneumoniae [10]) | IC50 (Staphylococcus aureus [11]) [µM] | fractional inhibitory concentration index (FICI) (Klebsiella pneumoniae [12]) | hemolysis at 1 h, 200 µM [13] [%] | Activity (Staphylococcus aureus [7]) | fold change (FC) (Klebsiella pneumoniae [14]) | MIC (Klebsiella pneumoniae [15]) [µg/mL] | IC50 (Staphylococcus aureus [16]) [µM] | fractional inhibitory concentration index (FICI) (Klebsiella pneumoniae [17]) |
| --- | --- | --- | --- | --- | --- | --- | --- | --- | --- | --- | --- | --- | --- | --- | --- | --- | --- | --- |
| Cl.Nc1nccc(-c2cccc(NC(=O)c3cc(F)cc(F)c3)c2)n1 | > 200 | > 50 | ≥ 200 | ≥ 200 | > 64 | inactive |  |  |  |  |  |  |  |  |  |  |  |  |
| Nc1nccc(-c2cccc(NC(=O)c3cc(Cl)cc(Br)c3)c2)n1 | 27.6 |  |  |  |  |  | > 200 |  |  |  |  |  |  |  |  |  |  |  |
| Cl.Nc1ncc(-c2ccc(NC(=O)c3cc(Cl)cc(Cl)c3)cc2)cn1 | > 200 | > 50 | ≥ 200 | ≥ 200 | > 64 | inactive |  |  |  |  |  |  |  |  |  |  |  |  |
| Cl.Nc1nccc(-c2cccc(NC(=O)c3cc(Br)cc(Br)c3)c2)n1 | 17.4 | > 50 | ≥ 200 | ≥ 200 | > 64 | inactive |  | <=0.19 | 15.6 | inactive | 20.2 | <=0.09 | 3.4 | inactive | 32 | 16 | 14.1 | <=0.31 |
| Cl.Nc1nccc(-c2ccc(NC(=O)c3cc(Cl)cc(Cl)c3)cc2)n1 | 41 | > 50 | ≥ 200 | ≥ 200 | > 64 | inactive |  |  |  |  |  |  |  |  |  |  |  |  |
| Cl.Nc1nccc(-c2ccc(NC(=O)c3cc(Br)cc(Br)c3)cc2)n1 | > 50 | > 50 | ≥ 200 | ≥ 200 | > 64 | inactive |  |  |  |  |  |  |  |  |  |  |  |  |
| Cl.Nc1nccc(-c2cccc(NC(=O)c3cc(Cl)cc(Cl)c3)c2)n1 | 26.4 | > 50 | ≥ 200 | ≥ 200 | > 64 | inactive |  |  | 24.9 |  | 26.6 |  | 5 | inactive |  |  | 29.5 |  |
| Cl.Nc1ncc(-c2ccccc2NC(=O)c2cc(Cl)cc(Cl)c2)cn1 | > 100 | > 50 | ≥ 200 | ≥ 200 | > 64 | inactive |  |  |  |  |  |  |  |  |  |  |  |  |
| Cl.Nc1ncc(-c2cccc(NC(=O)c3cc(Cl)cc(Cl)c3)c2)cn1 | > 200 | > 50 | ≥ 200 | ≥ 200 | > 64 | inactive |  |  |  |  |  |  |  |  |  |  |  |  |
| CCCCCCCCCC(=O)NCCCc1cnc(N)nc1 |  |  |  |  |  |  |  |  |  |  |  |  |  |  |  |  | 72 |  |
| Cl.Nc1ncc(-c2ccccc2NC(=O)c2cc(F)cc(F)c2)cn1 | > 200 | > 50 | ≥ 200 | ≥ 200 | > 64 | inactive |  |  |  |  |  |  |  |  |  |  |  |  |
| Cl.Nc1ncc(-c2cccc(NC(=O)c3cc(Br)cc(Br)c3)c2)cn1 | 43 | > 50 | ≥ 200 | ≥ 200 | > 64 | inactive |  |  |  |  |  |  |  |  |  |  |  |  |
| Cl.Nc1ncc(-c2ccc(NC(=O)c3cc(F)cc(F)c3)cc2)cn1 | > 200 | > 50 | ≥ 200 | ≥ 200 | > 64 | inactive |  |  |  |  |  |  |  |  |  |  |  |  |
| Cl.Nc1nccc(-c2ccccc2NC(=O)c2cc(F)cc(F)c2)n1 | > 200 | > 50 | ≥ 200 | ≥ 200 | > 64 | inactive |  |  |  |  |  |  |  |  |  |  |  |  |
| Cl.Nc1nccc(-c2ccccc2NC(=O)c2cc(Cl)cc(Cl)c2)n1 | > 50 | > 50 | ≥ 200 | ≥ 200 | > 64 | inactive |  |  |  |  |  |  |  |  |  |  |  |  |
| Cl.Nc1ncc(-c2ccc(NC(=O)c3cc(Br)cc(Br)c3)cc2)cn1 | > 100 | > 50 | ≥ 200 | ≥ 200 | > 64 | inactive |  |  |  |  |  |  |  |  |  |  |  |  |
| Cl.Nc1nccc(-c2ccc(NC(=O)c3cc(F)cc(F)c3)cc2)n1 | > 200 | > 50 | ≥ 200 | ≥ 200 | > 64 | inactive |  |  |  |  |  |  |  |  |  |  |  |  |
| Cl.Nc1ncc(-c2cccc(NC(=O)c3cc(F)cc(F)c3)c2)cn1 | > 200 | > 50 | ≥ 200 | ≥ 200 | > 64 | inactive |  |  |  |  |  |  |  |  |  |  |  |  |
| Cl.Nc1ncc(-c2ccccc2NC(=O)c2cc(Br)cc(Br)c2)cn1 | 69 | > 50 | ≥ 200 | ≥ 200 | > 64 | inactive |  |  |  |  |  |  |  |  |  |  |  |  |
| Cl.Nc1nccc(-c2ccccc2NC(=O)c2cc(Br)cc(Br)c2)n1 | > 200 | > 50 | ≥ 200 | ≥ 200 | > 64 | inactive |  |  |  |  |  |  |  |  |  |  |  |  |
